Activity calls are given as the source filed them.
Legend:
L929 = test: Anti-necroptotic activity in mouse L929 cells assessed as inhibition of TNFalpha/Z-VAD-fmk (TZ)-induced necroptosis by measuring increase in cell viability measured after 12 hrs by celltiter-glo luminescent cell viability assay; format: functional, cell-based
How it was run: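 Mouse L929 fibroblasts pretreated with test agent, then mouse TNF-α (20 ng/mL) plus z-VAD-fmk (20 μM). Incubation stated as 4 h in table footnote and 12 h in figure legend. CellTiter-Glo viability. EC50 ± SD from at least three independent repeats.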

Mus musculus = test: Protection against TNFalpha-induced C57BL/6J mouse model of systemic inflammatory response syndrome assessed as reduction in hypothermia at 10 to 20 mg/kg, ig administered via gavage 2 hrs prior to TNFalpha stimulation and measured after 10 to 60 mins by electric thermometric method; format: functional, organism-based; details: dose 10-20 mg/kg, time 2-3 hrs
How it was run: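 Female C57BL/6J mice, fasted, n=11 per group. Agent at 10 or 20 mg/kg in 0.5% CMC-Na by gavage 2 h before i.v. mTNF-α (250 µg/kg). z-VAD-fmk i.p. 200 µg at −15 min and 75 µg at +1 h. Body temperature tracked, mean ± S.E.M.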

HT-29 [1] = test: Anti-necroptotic activity in human HT-29 cells assessed as inhibition of TNFalpha/SM-164/Z-VAD-fmk (TSZ)-induced necroptosis by measuring increase in cell viability at 10 uM measured after 12 hrs in presence of RIPK1/3 inhibitor TAK632 by celltiter-glo luminescent cell viability assay; format: functional, cell-based
How it was run: (§1)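 HT-29 cells exposed to test agent combined with a second necroptosis inhibitor, then stimulated with TSZ for 12 h to assess synergy. Viability read by CellTiter-Glo luminescence.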

[2] = target: Heat shock protein HSP90 (Homo sapiens) (UniProt P07900+P08238); test: Inhibition of HSP90 in TNFalpha/SM-164/Z-VAD-fmk (TSZ)-induced human HT-29 cells assessed as increase in HSP70 expression at 10 uM by Western blot analysis; format: cell-based; details: time 0.5-6 hrs
Rattus norvegicus = test: Neuroprotective activity in middle cerebral artery occlusion-induced Sprague-Dawley rat model of ischemia-reperfusion injury assessed as reversal of pathological change at 100 mg/kg by H and E staining based analysis; format: functional, organism-based
How it was run: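 Rats underwent 2 h MCA filament occlusion, then 24 h reperfusion, agent at 100 mg/kg. Animals perfused with saline and 4% paraformaldehyde. Brains paraffin-embedded and cut into 5 μm coronal sections. Hippocampus and cortex assessed by HE staining.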

HT-29 [3] = test: Anti-necroptotic activity in human HT-29 cells assessed as inhibition of TNFalpha/cycloheximide/Z-VAD-fmk (TCZ)-induced necroptosis by measuring increase in cell viability measured after 16 hrs by celltiter-glo luminescent cell viability assay; format: functional, cell-based
HT-29 [4] = test: Anti-necroptotic activity in human HT-29 cells assessed as inhibition of TNFalpha/SM-164/Z-VAD-fmk (TSZ)-induced necroptosis by measuring increase in cell viability at 10 uM measured after 12 hrs in presence of RIPK1 inhibitor Nec-1 by celltiter-glo luminescent cell viability assay; format: functional, cell-based; how it was run: as §1

CC1(C)CC[C@]2(C(=O)n3cnc(-c4cccnc4)c3)CC[C@]3(C)[C@H](C(=O)C=C4[C@@]5(C)C=C(C#N)C(=O)C(C)(C)[C@@H]5CC[C@]43C)[C@@H]2C1
active: inhibition (L929) Dose-dependent effect | Activity (Mus musculus) | inhibition (HT-29 [1]) | inhibition [2] Dose-dependent effect | Activity (Rattus norvegicus) | inhibition (HT-29 [3]) Dose-dependent effect | inhibition (HT-29 [4])
860 nM: EC50 (L929; L929, 12 h)

— ChEMBL document CHEMBL4732104, “Discovery of bardoxolone derivatives as novel orally active necroptosis inhibitors” (Eur J Med Chem, 2021)
